Data from article PMC9924909 (Brain, 2022).
Several values for one entry are separate records, joined by “and”; a condition that tells them apart may be missing. Identical values can stand only once. Entries after “also recorded” stand apart in the source; their conditions may differ.

What was measured:
[1] = test system: adults with GD3; experiment: Vineland Adaptive Behavior Scale II; format: in vivo, human; settings: over 1 year of venglustat treatment
[2] = test system: mouse models of neurological GD; settings: cited from earlier work
[3] = test system: glucosylsphingosine; experiment: Glucosylsphingosine concentration in plasma and CSF, LEAP trial; format: in vivo, human
Summary of the method: (§1)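 CSF collected by lumbar puncture at baseline and Weeks 1, 4, 26, 52; plasma at baseline and Weeks 1, 4, 12, 26, 39, 52. Dosing was oral test compound 15 mg once daily with maintenance IV enzyme replacement. LLOQ: glucosylceramide 0.1 μg/ml plasma, 2.0 ng/ml CSF; glucosylsphingosine 5.0 ng/ml plasma, 5 pg/ml CSF. Change from baseline summarised as median percentage with interquartile range and 95% CI.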

[4] = test system: glucosylceramide; experiment: Glucosylceramide concentration in plasma and CSF, LEAP trial; format: in vivo, human
Summary of the method: as §1

[5] = baseline to Week 52, 11 patients
[6] = individual patients, baseline to Week 52

CC(C)(NC(=O)O[C@@H]1CN2CCC1CC2)c1csc(-c2ccc(F)cc2)n1 [Venglustat]
Vineland II domain scores over time [1]: deteriorated in all domains; also recorded: All domains decreased in normative score | glycolipid accumulation in liver and brain [2]: reduced accumulation of gluco-series glycolipids in the liver and brain | median survival of treated mice ([2]; increased from 45 days): 60 days | increase in median survival ([2]; treated mice): 30% | median glucosylsphingosine reduction in CSF [3, 5]: 70% | median glucosylsphingosine reduction in plasma [3, 5]: 56% | Glucosylsphingosine concentration, CSF, Change [3, 6]: −72 pg/ml and −23.2 pg/ml and −30.2 pg/ml and +75.8 pg/ml and −15.75 pg/ml and −53.5 pg/ml and −9.8 pg/ml and −14.3 pg/ml and −17.3 pg/ml and −32.7 pg/ml and −35.7 pg/ml | Glucosylsphingosine concentration, CSF, Percentage change [3, 6]: −72% and −48% and −44.7% and +313.2% and −69.7% and −95.5% and −46% and −71.1% and −87.4% and −75.7% and −70.3% | Glucosylsphingosine concentration, Plasma, Change [3, 6]: −3.2 ng/ml and −18.9 ng/ml and −33 ng/ml and +69 ng/ml and −3.79 ng/ml and −22.5 ng/ml and −6.28 ng/ml and −8.67 ng/ml and −8.07 ng/ml and −4.5 ng/ml and −31.3 ng/ml | Glucosylsphingosine concentration, Plasma, Percentage change [3, 6]: −56.1% and −50.7% and −41.4% and +43.4% and −60.3% and −57.8% and −71.5% and −59.8% and −47.8% and −23.3% and −64% | median glucosylceramide reduction in CSF [4, 5]: 81% | median glucosylceramide reduction in plasma [4, 5]: 78% | Glucosylceramide concentration, CSF, Change [4, 6]: −4.04 ng/ml and −4.95 ng/ml and −8.95 ng/ml and +1.64 ng/ml and −4.17 ng/ml and −4.7 ng/ml and −3.32 ng/ml and −3.53 ng/ml and −7.02 ng/ml and −13.3 ng/ml | Glucosylceramide concentration, CSF, Percentage change [4, 6]: −80.2% and −83.2% and −80.6% and +37.1% and −80.7% and −82.5% and −47.4% and −77.9% and −76.9% and −87.5% and −93% | Glucosylceramide concentration, Plasma, Change [4, 6]: −4.31 μg/ml and −5.49 μg/ml and −4.7 μg/ml and +1.14 μg/ml and −3.97 μg/ml and −2.24 μg/ml and −5.31 μg/ml and −4.19 μg/ml and −3.68 μg/ml and −6.69 μg/ml | Glucosylceramide concentration, Plasma, Percentage change [4, 6]: −82.5% and −78.4% and −71.6% and +13.7% and −78.2% and −85.9% and −45.8% and −84% and −80.3% and −77% and −85.1%
